Test results reported in ChEMBL document CHEMBL1149558, “Synthesis of symmetrical C- and pseudo-symmetrical O-linked disaccharide analogs for arabinosyltransferase inhibitory activity in Mycobacterium tuberculosis” (Bioorg Med Chem Lett, 2007).
≈ marks a conversion by molar mass, not a printed value. Calls of active or inactive are those of the source. No cut-off for these calls is given here.

Columns and labels:
Mycobacterium avium [1] = experiment: Antimycobacterial activity against Mycobacterium avium; format: functional
How it was run: (§1)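 Colorimetric broth microdilution against M. tuberculosis H37Ra (ATCC 25177) and M. avium NJ 211. Initial screen at 1.28 and 12.8 μg/mL. Activity was confirmed with […] dilutions at 16, 8 and 4 μg/mL to set the MIC.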

[2] = tested on: Mycobacterium tuberculosis; experiment: Antimycobacterial activity against Mycobacterium tuberculosis H37Ra; format: functional; how it was run: as §1
[3] = target: T1, Probable arabinosyltransferase A (Mycobacterium tuberculosis) (UniProt P9WNL9); experiment: Inhibition of Mycobacterium smegmatis arabinosyl transferase assessed as [14C]arabinofuranose incorporation at 3.6 mM; details: Mycolicibacterium smegmatis
T1 sequence (whole entry): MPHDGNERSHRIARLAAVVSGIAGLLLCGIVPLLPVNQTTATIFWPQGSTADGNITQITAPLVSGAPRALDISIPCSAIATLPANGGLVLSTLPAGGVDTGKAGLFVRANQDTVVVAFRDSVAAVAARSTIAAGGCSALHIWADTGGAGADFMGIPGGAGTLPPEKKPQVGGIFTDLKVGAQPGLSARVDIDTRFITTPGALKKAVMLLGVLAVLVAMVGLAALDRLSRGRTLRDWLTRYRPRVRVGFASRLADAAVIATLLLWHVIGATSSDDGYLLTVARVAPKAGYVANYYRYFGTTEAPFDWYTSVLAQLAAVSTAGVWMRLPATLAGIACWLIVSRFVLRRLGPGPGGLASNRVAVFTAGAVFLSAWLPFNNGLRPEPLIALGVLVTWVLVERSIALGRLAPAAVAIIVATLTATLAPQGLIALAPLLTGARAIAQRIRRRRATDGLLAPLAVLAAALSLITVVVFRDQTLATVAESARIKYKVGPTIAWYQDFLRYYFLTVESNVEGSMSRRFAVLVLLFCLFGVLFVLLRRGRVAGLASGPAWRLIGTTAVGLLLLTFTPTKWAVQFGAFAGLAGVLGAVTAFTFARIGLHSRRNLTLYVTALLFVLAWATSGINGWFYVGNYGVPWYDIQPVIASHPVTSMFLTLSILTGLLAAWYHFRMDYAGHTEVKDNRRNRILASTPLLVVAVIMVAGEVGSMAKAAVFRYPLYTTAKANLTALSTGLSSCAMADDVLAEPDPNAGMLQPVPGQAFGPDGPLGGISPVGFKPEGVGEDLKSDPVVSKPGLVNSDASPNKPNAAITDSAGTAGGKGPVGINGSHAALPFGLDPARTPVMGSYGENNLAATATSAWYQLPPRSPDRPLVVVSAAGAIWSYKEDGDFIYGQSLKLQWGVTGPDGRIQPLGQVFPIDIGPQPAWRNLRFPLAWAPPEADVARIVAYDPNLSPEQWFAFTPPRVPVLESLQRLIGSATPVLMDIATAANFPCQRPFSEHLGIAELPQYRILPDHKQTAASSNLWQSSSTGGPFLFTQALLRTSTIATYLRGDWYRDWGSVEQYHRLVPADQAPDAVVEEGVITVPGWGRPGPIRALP
How it was run: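 Cell-free competition arabinosyltransferase acceptor assay with membranes and [14C]DPA as glycosyl donor. The read-out is inhibition of [14C]Araf incorporation into the α(1→5)-linked 1-O-octyl arabinofuranosyl disaccharide acceptor at 0.4 mM. Test compounds were run at 3.6 mM, and IC50 values were also derived.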

Mycobacterium avium [4] = experiment: Antimycobacterial activity against Mycobacterium avium at 12.8 ug/mL; format: functional, organism-based; how it was run: as §1

SMILES	MIC (Mycobacterium avium [1]) [µg/mL]	MIC [2] [µg/mL]	Activity [3]	Activity (Mycobacterium avium [4])
O[C@H]1[C@H](O)[C@@H](CN(CC2CCCCC2)CC2CCCCC2)O[C@@H]1CC[C@H]1O[C@H](CN(CC2CCCCC2)CC2CCCCC2)[C@@H](O)[C@@H]1O	16 (≈ 23.6 µM)	16 (≈ 23.6 µM)	Active	
CC[C@@H](CO)NCCN[C@@H](CC)CO [ETHAMBUTOL]		2 (≈ 9.79 µM)		
O[C@@H]1[C@@H](OC[C@H]2O[C@H](CN(CC3CCCCC3)CC3CCCCC3)[C@@H](O)[C@@H]2O)O[C@H](CN(CC2CCCCC2)CC2CCCCC2)[C@H]1O	16 (≈ 23.6 µM)	8 (≈ 11.8 µM)	Active	
CC(C)(C)[Si](C)(C)O[C@H]1[C@H](O[Si](C)(C)C(C)(C)C)[C@@H](CO[C@H]2O[C@H](CN=[N+]=[N-])[C@@H](O)[C@@H]2O)O[C@@H]1CN=[N+]=[N-]		16 (≈ 27.8 µM)		inactive
O[C@H]1[C@H](O)[C@@H](CN(CC2CCCCC2)CC2CCCCC2)O[C@@H]1/C=C/[C@H]1O[C@H](CN(CC2CCCCC2)CC2CCCCC2)[C@@H](O)[C@@H]1O	8 (≈ 11.9 µM)	8 (≈ 11.9 µM)	Active	
CC(C)(C)[Si](C)(C)O[C@H]1[C@H](O[Si](C)(C)C(C)(C)C)[C@@H](CN(CC2CCCCC2)CC2CCCCC2)O[C@@H]1CO[C@H]1O[C@H](CN(CC2CCCCC2)CC2CCCCC2)[C@@H](O)[C@@H]1O		> 12.8		inactive
